Measured values as given in paper PMC4076525 (The Journal of General Physiology, 2014).

Columns and labels:
[1] = Extent of FeEnt-induced quenching of FM fluorescence in live cells; format: cell-based, Escherichia coli; conditions: 10 nM FeEnt, 2.5 × 10^7 cells/ml, FM-labeled mutants
Method in brief: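 Hosts were tonB+ ΔfepA or ΔtonB ΔfepA E. coli expressing plasmid-borne Cys-substituted FepA, grown in iron-deficient MOPS medium to late log. 10^10 cells were labeled with 5 µM fluorescein-5-maleimide in 50 mM Na2HPO4, 0.9% NaCl, pH 6.5, for 5 min at 37°C. Labeling was quenched with β-mercaptoethanol, and cells were resuspended in PBS with 0.4% glucose. FeEnt was added to 2.5 × 10^7 cells in 3 ml, stirred at 2°C, with emission read at 520 nm.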

59FeEnt transport = format: cell-based, Escherichia coli; conditions: for Vmax fold lower after fluoresceination: 59FeEnt uptake; for Transport rate relative to wild-type FepA: FM-modified, TonB-dependent uptake
Method in brief: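 Cultures were grown in LB with antibiotics, then in iron-deficient MOPS medium to 10^9 cells/ml. Cells were assayed before and after labeling with 5 µM fluorescein-5-maleimide (pH 6.5 phosphate/NaCl buffer, 5 min, 37°C, β-mercaptoethanol stop). Uptake was measured in MOPS medium with 0.4% glucose at 37°C in 10-ml volumes. KM and Vmax came from an enzyme-kinetics equation fit per sample.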

B1: S275C: E. coli FepA with Cys substitution at S275, surface loop 3 (protein, UniProt P05825 23-746, looked up, variant S275C)
Ferrienterobactin receptor: QEPTDTPVSHDDTIVVTAAEQNLQAPGVSTITADEIRKNPVARDVSKIIRTMPGVNLTGNSTSGQRGNNRQIDIRGMGPENTLILIDGKPVSSRNSVRQGWRGERDTRGDTSWVPPEMIERIEVLRGPAAARYGNGAAGGVVNIITKKGSGEWHGSWDAYFNAPEHKEEGATKRTNFSLTGPLGDEFSFRLYGNLDKTQADAWDINQGHQSARAGTYATTLPAGREGVINKDINGVVRWDFAPLQSLELEAGYSRQGNLYAGDTQNTNSDSYTRCKYGDETNRLYRQNYALTWNGGWDNGVTTSNWVQYEHTRNSRIPEGLAGGTEGKFNEKATQDFVDIDLDDVMLHSEVNLPIDFLVNQTLTLGTEWNQQRMKDLSSNTQALTGTNTGGAIDGVSTTDRSPYSKAEIFSLFAENNMELTDSTIVTPGLRFDHHSIVGNNWSPALNISQGLGDDFTLKMGIARAYKAPSLYQTNPNYILYSKGQGCYASAGGCYLQGNDDLKAETSINKEIGLEFKRDGWLAGVTWFRNDYRNKIEAGYVAVGQNAVGTDLYQWDNVPKAVVEGLEGSLNVPVSETVMWTNNITYMLKSENKTTGDRLSIIPEYTLNSTLSWQAREDLSMQTTFTWYGKQQPKKYNYKGQPAVGPETKEISPYSIVGLSATWDVTKNVSLTGGVDNLFDKRLWRAGNAQTTGDLAGANYIAGAGAYTYNEPGRTWYMSVNTHF
- Quenching of FM emissions by FeEnt binding [1]: unaffected by FeEnt

B2: T550C-FM: FepA T550C labeled with fluorescein-5-maleimide (FM) (conjugate, UniProt P05825 23-746, looked up, variant T550C)
Ferrienterobactin receptor: QEPTDTPVSHDDTIVVTAAEQNLQAPGVSTITADEIRKNPVARDVSKIIRTMPGVNLTGNSTSGQRGNNRQIDIRGMGPENTLILIDGKPVSSRNSVRQGWRGERDTRGDTSWVPPEMIERIEVLRGPAAARYGNGAAGGVVNIITKKGSGEWHGSWDAYFNAPEHKEEGATKRTNFSLTGPLGDEFSFRLYGNLDKTQADAWDINQGHQSARAGTYATTLPAGREGVINKDINGVVRWDFAPLQSLELEAGYSRQGNLYAGDTQNTNSDSYTRSKYGDETNRLYRQNYALTWNGGWDNGVTTSNWVQYEHTRNSRIPEGLAGGTEGKFNEKATQDFVDIDLDDVMLHSEVNLPIDFLVNQTLTLGTEWNQQRMKDLSSNTQALTGTNTGGAIDGVSTTDRSPYSKAEIFSLFAENNMELTDSTIVTPGLRFDHHSIVGNNWSPALNISQGLGDDFTLKMGIARAYKAPSLYQTNPNYILYSKGQGCYASAGGCYLQGNDDLKAETSINKEIGLEFKRDGWLAGVTWFRNDYRNKIEAGYVAVGQNAVGCDLYQWDNVPKAVVEGLEGSLNVPVSETVMWTNNITYMLKSENKTTGDRLSIIPEYTLNSTLSWQAREDLSMQTTFTWYGKQQPKKYNYKGQPAVGPETKEISPYSIVGLSATWDVTKNVSLTGGVDNLFDKRLWRAGNAQTTGDLAGANYIAGAGAYTYNEPGRTWYMSVNTHF
modifications: fluorescein-5-maleimide label
- Vmax fold lower after fluoresceination (59FeEnt transport): 3–10 fold

B3: S271C-FM (conjugate, UniProt P05825 23-746, looked up, variant S271C)
Ferrienterobactin receptor: QEPTDTPVSHDDTIVVTAAEQNLQAPGVSTITADEIRKNPVARDVSKIIRTMPGVNLTGNSTSGQRGNNRQIDIRGMGPENTLILIDGKPVSSRNSVRQGWRGERDTRGDTSWVPPEMIERIEVLRGPAAARYGNGAAGGVVNIITKKGSGEWHGSWDAYFNAPEHKEEGATKRTNFSLTGPLGDEFSFRLYGNLDKTQADAWDINQGHQSARAGTYATTLPAGREGVINKDINGVVRWDFAPLQSLELEAGYSRQGNLYAGDTQNTNSDCYTRSKYGDETNRLYRQNYALTWNGGWDNGVTTSNWVQYEHTRNSRIPEGLAGGTEGKFNEKATQDFVDIDLDDVMLHSEVNLPIDFLVNQTLTLGTEWNQQRMKDLSSNTQALTGTNTGGAIDGVSTTDRSPYSKAEIFSLFAENNMELTDSTIVTPGLRFDHHSIVGNNWSPALNISQGLGDDFTLKMGIARAYKAPSLYQTNPNYILYSKGQGCYASAGGCYLQGNDDLKAETSINKEIGLEFKRDGWLAGVTWFRNDYRNKIEAGYVAVGQNAVGTDLYQWDNVPKAVVEGLEGSLNVPVSETVMWTNNITYMLKSENKTTGDRLSIIPEYTLNSTLSWQAREDLSMQTTFTWYGKQQPKKYNYKGQPAVGPETKEISPYSIVGLSATWDVTKNVSLTGGVDNLFDKRLWRAGNAQTTGDLAGANYIAGAGAYTYNEPGRTWYMSVNTHF
modifications: fluorescein-5-maleimide label
- Transport rate relative to wild-type FepA (59FeEnt transport): 65%

B4: A383C-FM: FepA A383C labeled with fluorescein-5-maleimide (FM) (conjugate, UniProt P05825 23-746, looked up, variant A383C)
Ferrienterobactin receptor: QEPTDTPVSHDDTIVVTAAEQNLQAPGVSTITADEIRKNPVARDVSKIIRTMPGVNLTGNSTSGQRGNNRQIDIRGMGPENTLILIDGKPVSSRNSVRQGWRGERDTRGDTSWVPPEMIERIEVLRGPAAARYGNGAAGGVVNIITKKGSGEWHGSWDAYFNAPEHKEEGATKRTNFSLTGPLGDEFSFRLYGNLDKTQADAWDINQGHQSARAGTYATTLPAGREGVINKDINGVVRWDFAPLQSLELEAGYSRQGNLYAGDTQNTNSDSYTRSKYGDETNRLYRQNYALTWNGGWDNGVTTSNWVQYEHTRNSRIPEGLAGGTEGKFNEKATQDFVDIDLDDVMLHSEVNLPIDFLVNQTLTLGTEWNQQRMKDLSSNTQCLTGTNTGGAIDGVSTTDRSPYSKAEIFSLFAENNMELTDSTIVTPGLRFDHHSIVGNNWSPALNISQGLGDDFTLKMGIARAYKAPSLYQTNPNYILYSKGQGCYASAGGCYLQGNDDLKAETSINKEIGLEFKRDGWLAGVTWFRNDYRNKIEAGYVAVGQNAVGTDLYQWDNVPKAVVEGLEGSLNVPVSETVMWTNNITYMLKSENKTTGDRLSIIPEYTLNSTLSWQAREDLSMQTTFTWYGKQQPKKYNYKGQPAVGPETKEISPYSIVGLSATWDVTKNVSLTGGVDNLFDKRLWRAGNAQTTGDLAGANYIAGAGAYTYNEPGRTWYMSVNTHF
modifications: fluorescein-5-maleimide label
- Vmax fold lower after fluoresceination (59FeEnt transport): 3–10 fold

B5: fepA+: wild-type E. coli FepA, outer membrane ferric enterobactin transporter, expressed from pHSG575 plasmid (protein, UniProt P05825 23-746, looked up)
Ferrienterobactin receptor: QEPTDTPVSHDDTIVVTAAEQNLQAPGVSTITADEIRKNPVARDVSKIIRTMPGVNLTGNSTSGQRGNNRQIDIRGMGPENTLILIDGKPVSSRNSVRQGWRGERDTRGDTSWVPPEMIERIEVLRGPAAARYGNGAAGGVVNIITKKGSGEWHGSWDAYFNAPEHKEEGATKRTNFSLTGPLGDEFSFRLYGNLDKTQADAWDINQGHQSARAGTYATTLPAGREGVINKDINGVVRWDFAPLQSLELEAGYSRQGNLYAGDTQNTNSDSYTRSKYGDETNRLYRQNYALTWNGGWDNGVTTSNWVQYEHTRNSRIPEGLAGGTEGKFNEKATQDFVDIDLDDVMLHSEVNLPIDFLVNQTLTLGTEWNQQRMKDLSSNTQALTGTNTGGAIDGVSTTDRSPYSKAEIFSLFAENNMELTDSTIVTPGLRFDHHSIVGNNWSPALNISQGLGDDFTLKMGIARAYKAPSLYQTNPNYILYSKGQGCYASAGGCYLQGNDDLKAETSINKEIGLEFKRDGWLAGVTWFRNDYRNKIEAGYVAVGQNAVGTDLYQWDNVPKAVVEGLEGSLNVPVSETVMWTNNITYMLKSENKTTGDRLSIIPEYTLNSTLSWQAREDLSMQTTFTWYGKQQPKKYNYKGQPAVGPETKEISPYSIVGLSATWDVTKNVSLTGGVDNLFDKRLWRAGNAQTTGDLAGANYIAGAGAYTYNEPGRTWYMSVNTHF
- Transport <FM Vmax (59FeEnt transport; 59FeEnt, 37°C, before modification with FM, listed as wild-type FepA): ~100 pMol/min/10^9 cells

B6: A322C (protein, UniProt P05825 23-746, looked up, variant A322C)
Ferrienterobactin receptor: QEPTDTPVSHDDTIVVTAAEQNLQAPGVSTITADEIRKNPVARDVSKIIRTMPGVNLTGNSTSGQRGNNRQIDIRGMGPENTLILIDGKPVSSRNSVRQGWRGERDTRGDTSWVPPEMIERIEVLRGPAAARYGNGAAGGVVNIITKKGSGEWHGSWDAYFNAPEHKEEGATKRTNFSLTGPLGDEFSFRLYGNLDKTQADAWDINQGHQSARAGTYATTLPAGREGVINKDINGVVRWDFAPLQSLELEAGYSRQGNLYAGDTQNTNSDSYTRSKYGDETNRLYRQNYALTWNGGWDNGVTTSNWVQYEHTRNSRIPEGLCGGTEGKFNEKATQDFVDIDLDDVMLHSEVNLPIDFLVNQTLTLGTEWNQQRMKDLSSNTQALTGTNTGGAIDGVSTTDRSPYSKAEIFSLFAENNMELTDSTIVTPGLRFDHHSIVGNNWSPALNISQGLGDDFTLKMGIARAYKAPSLYQTNPNYILYSKGQGCYASAGGCYLQGNDDLKAETSINKEIGLEFKRDGWLAGVTWFRNDYRNKIEAGYVAVGQNAVGTDLYQWDNVPKAVVEGLEGSLNVPVSETVMWTNNITYMLKSENKTTGDRLSIIPEYTLNSTLSWQAREDLSMQTTFTWYGKQQPKKYNYKGQPAVGPETKEISPYSIVGLSATWDVTKNVSLTGGVDNLFDKRLWRAGNAQTTGDLAGANYIAGAGAYTYNEPGRTWYMSVNTHF
- 59FeEnt transport rate compared with wild-type FepA (59FeEnt transport; before fluoresceination): about half that rate

B7: A698C-FM: FepA A698C labeled with fluorescein-5-maleimide (FM) (conjugate, UniProt P05825 23-746, looked up, variant A698C)
Ferrienterobactin receptor: QEPTDTPVSHDDTIVVTAAEQNLQAPGVSTITADEIRKNPVARDVSKIIRTMPGVNLTGNSTSGQRGNNRQIDIRGMGPENTLILIDGKPVSSRNSVRQGWRGERDTRGDTSWVPPEMIERIEVLRGPAAARYGNGAAGGVVNIITKKGSGEWHGSWDAYFNAPEHKEEGATKRTNFSLTGPLGDEFSFRLYGNLDKTQADAWDINQGHQSARAGTYATTLPAGREGVINKDINGVVRWDFAPLQSLELEAGYSRQGNLYAGDTQNTNSDSYTRSKYGDETNRLYRQNYALTWNGGWDNGVTTSNWVQYEHTRNSRIPEGLAGGTEGKFNEKATQDFVDIDLDDVMLHSEVNLPIDFLVNQTLTLGTEWNQQRMKDLSSNTQALTGTNTGGAIDGVSTTDRSPYSKAEIFSLFAENNMELTDSTIVTPGLRFDHHSIVGNNWSPALNISQGLGDDFTLKMGIARAYKAPSLYQTNPNYILYSKGQGCYASAGGCYLQGNDDLKAETSINKEIGLEFKRDGWLAGVTWFRNDYRNKIEAGYVAVGQNAVGTDLYQWDNVPKAVVEGLEGSLNVPVSETVMWTNNITYMLKSENKTTGDRLSIIPEYTLNSTLSWQAREDLSMQTTFTWYGKQQPKKYNYKGQPAVGPETKEISPYSIVGLSATWDVTKNVSLTGGVDNLFDKRLWRAGNAQTTGDLAGCNYIAGAGAYTYNEPGRTWYMSVNTHF
modifications: fluorescein-5-maleimide label
- Transport rate relative to wild-type FepA (59FeEnt transport): 90%
